In the library only some 1.7% were active in any assay of this set; here they are far more common.
IMP-1 inhibitor = blocks Pseudomonas aeruginosa IMP-1 metallo-beta-lactamase; purified IMP-1, nitrocefin hydrolysis, epi-absorbance fluorescence; inhibition, % at 5.6 µM; 0.45% of 290,000 active;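 active = inhibition above the mean plus 3 SD of all compounds in the same screening run, cut at about 4.5% in these data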;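 note: 0% = IMP-1 with DMSO and 100% = DMSO wells lacking enzyme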
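Assay system: purified recombinant IMP-1 beta-lactamase. Input: IMP-1 0.2 nM before substrate addition. Buffer or medium: Zinc- and detergent-supplemented HEPES buffer, pH 7.1. Schedule: 25 °C, 15 min preincubation, 25 min reaction. Signal: Epi-absorbance fluorescence, 480 nm excitation, 530 nm emission. Evaluation: percent inhibition from optical density relative to buffer-blank wells.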
PolyA inh = yeast polyadenylation inhibition. S. cerevisiae SKY197-pL101 polyadenylation reporter, beta-gal luminescence; efflux-impaired pdr1/pdr3 knockout yeast; score 100 = 6 SD above DMSO. activity score, % at 12 µM. 0.02% of 300,000 active. AID 1875;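 active = lowest replicate activity score at least 50, where 100 means six control SD above control mean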;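 note: yeast exposed to compound for 9 h at 30 °C; higher score means more reporter readthrough which indicates perturbed polyadenylation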
Neddyl block = blocks human cullin neddylation. 0.58% of 360,000 active. TR-FRET cullin neddylation, biochemical. P61081+Q13564. calls only at 25 µM; in the data active = inhibition above about 36%
VIM-2 inh = blocks Pseudomonas aeruginosa VIM-2 metallo-beta-lactamase | purified VIM-2, nitrocefin hydrolysis, epi-absorbance fluorescence | inhibition, % at 5.6 µM | 0.89% of 290,000 active;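 active = inhibition above the mean of all tested compounds plus 3 SD, cutoff set per screening run, cut at about 7.5% in these data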;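 note: red hydrolysis product quenches plate fluorescence so inhibitors raise well fluorescence; 0% = enzyme with DMSO and 100% = DMSO without enzyme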
proCasp7 act = counter-screen: procaspase-7 (human) activation | activation, % at 8.5 µM | 0.093% of 330,000 active | recombinant procaspase-7, Ac-DEVD-pNA absorbance 405 nm; D23A/D198A/D206A triple mutant, cannot self-cleave; scale: DMSO 0, 5 µM enzyme 100;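 active = percent activation above the screen-wide mean plus 3 SD, cut at about 25% in these data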
Target sequence (P55210 whole entry D23A/D198A/D206A): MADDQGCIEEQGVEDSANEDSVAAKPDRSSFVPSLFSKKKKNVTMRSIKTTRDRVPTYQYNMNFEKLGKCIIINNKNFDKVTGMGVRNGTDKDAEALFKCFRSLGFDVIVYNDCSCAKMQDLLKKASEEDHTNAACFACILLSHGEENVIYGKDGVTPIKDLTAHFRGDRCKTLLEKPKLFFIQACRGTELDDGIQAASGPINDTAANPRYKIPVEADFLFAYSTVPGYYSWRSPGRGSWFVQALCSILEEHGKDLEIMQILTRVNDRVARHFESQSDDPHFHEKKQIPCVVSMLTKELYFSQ
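System: Uncleavable procaspase-7 mutant enzyme; Amount: 2 µM procaspase-7 mutant as dispensed; Schedule: 1 h compound preincubation, 2 h substrate cleavage, 25 °C; Measured by: 405 nm absorbance of p-nitroaniline; Evaluation: percent activation from buffer-corrected 0–120 min absorbance change; Control set: low DMSO alone, high DMSO plus 5 µM PC-7.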
procasp3 activ = activators of human procaspase-3; P42574; recombinant procaspase-3 D3A, Ac-DEVD-pNA absorbance 405 nm; activation, % at 8.5 µM; 0.11% of 330,000 active; AID 463141;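 active = activation above the mean of all tested compounds plus 3 SD, cut at about 21% in these data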;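 note: 0% = DMSO alone and 100% = DMSO wells spiked with extra 5 µM PC-3 D3A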
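Test system: Procaspase-3 D3A mutant, all three cleavage aspartates alanine | Dosing: Single dose, 8.5 µM nominal compound, 0.8% DMSO | Schedule: 1 h preincubation, 2 h reaction | Technique: 405 nm absorbance of p-nitroaniline, reads at 0 and 120 min | Repeats: One well per compound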
Neddyl conf = confirmation of human cullin neddylation inhibitors; shares compounds with Neddyl block; TR-FRET cullin neddylation biochemical assay; calls only at 25 µM; 13% of 1,800 active; in the data active = inhibition above about 40%;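 note: neddylation substrate is the cullin 1 ring ligase complex with SKP2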
* hit, by the source's call; i = inactive; nt = no result given; + = active, no number.

SMILES	IMP-1 inhibitor	PolyA inh	Neddyl block	VIM-2 inh	proCasp7 act	procasp3 activ	Neddyl conf
CCC(=O)Nc1cccc(-c2cn3ccccc3n2)c1	-3	-3	+	0	-5	3	i
O=C(CSc1nnc(NC(=O)C2CC2)s1)Nc1ccccc1	-2	-4	i	1	2	-1	nt
CCCCC(Sc1nc(N)c(NC(=O)c2ccc(OCC)cc2)c(=O)[nH]1)C(=O)O (stereo unspecified)	-1	0	i	0	-3	7	nt
CNS(=O)(=O)/C=C/c1ccccc1	-2	9	i	0	3	4	nt
N#Cc1nc(-c2ccco2)oc1N1CCc2ccccc2C1	-5	-13	+	-2	6	2	i
CN1CCN(S(=O)(=O)c2ccc(NC(=S)NC(=O)c3ccc(Cl)cc3)cc2)CC1	-2	nt	i	27*	nt	nt	nt
CC1(C)CC(=O)C2=C(C1)OC(N)=C(C#N)C2c1cc2c(cc1[N+](=O)[O-])OCO2 (stereo unspecified)	2	8	+	3	-8	-3	i
Cc1ccc(-n2nnnc2-c2cccs2)cc1[N+](=O)[O-]	nt	3	+	nt	8	1	i
COc1cc(/C=C/C(=O)NCc2ccccn2)cc(OC)c1OC	1	7	+	-1	-5	8	i
COc1ccc2c(C(=O)CN3CCSCC3)c[nH]c2c1	-2	-8	+	-3	2	2	i
CC1(C)Oc2cc3oc(-c4cc(O)cc(O)c4)cc3cc2CC1O (stereo unspecified)	nt	1	+	nt	2	2	i
COCCn1c(=N)c(S(=O)(=O)c2ccc(F)cc2)cc2c(=O)n3ccccc3nc21	1	15	+	2	-32	-34	i
CCC(C)(C)n1nnnc1C(CC(C)C)N1CCC(C(N)=O)CC1 (stereo unspecified)	-1	19	i	0	5	7	nt
COc1ccc(C2NC3=C(CCC3)C3(C#N)C(OC)(OC)N=C(N)C23C#N)cc1 (stereo unspecified)	-1	19	+	0	2	5	i
Cc1ccnn1CCC(=O)N1CCCC(CCC(=O)NCc2ccccc2F)C1 (stereo unspecified)	-4	-1	i	-4	9	8	nt
Cc1cc2[nH]c3c(c[n+](C)c4ccccc34)c2cc1C	11*	32	nt	6	-14	-9	nt
Cc1onc(-c2c(Cl)cccc2Cl)c1C(=O)N1CCCCC1	-2	-14	i	-2	-2	-4	nt
Cc1ccc2nc(-c3cccnc3)c(NC3CCCCC3)n2c1	-1	0	i	-3	-5	-6	nt
COc1cccc(-c2coc3cc4oc(=O)c(CCC(=O)O)c(C)c4cc23)c1	-4	0	i	1	16	0	nt
COCCCn1c(=NC(C)=O)c(C#N)cc2c(=O)n3cccc(C)c3nc21	-2	-8	nt	0	-4	-11	nt
CCOc1cc(NC(=O)c2ccco2)c(OCC)cc1NC(=O)CCc1ccccc1OC	-4	13	+	-3	-4	4	i
COc1ccc(C(=O)NC(=S)NNC(=O)c2ccccc2O)cc1	-3	1	i	4	1	-3	nt
N#Cc1ccc2[nH]c(CO)c(-c3ccccc3)c2c1	2	21	+	1	-5	6	i
O=C(O)c1nn2c(c1Br)NC(c1ccccc1)CC2C(F)(F)F (stereo unspecified)	-1	-24	i	-2	12	-4	nt
CCOc1ccc(NS(=O)(=O)c2ccc(NC(C)=O)c(OC)c2)cc1	1	12	i	-1	-8	-10	nt
O=C(O)c1ccc(Cl)c2c1C1C=CCC1C(c1ccccn1)N2 (stereo unspecified)	0	0	nt	-1	-16	-13	nt
Cc1ccc(SCCCCN2C(=O)NC(C)(C)C2=O)cc1	1	18	i	-1	3	14	nt
Cc1c(C(=O)NCC2CCCO2)oc2ccccc12 (stereo unspecified)	nt	nt	i	nt	-8	3	nt
NC(=O)c1nn(-c2ccccc2)nc1NC(=O)CN1CCCCC1	-2	-3	+	-5	2	-7	i
